# Experimental data: ChEMBL document CHEMBL1140930 (J Med Chem, 2009)
# Key:
# K562 = assay: Antiproliferative activity against human K562 cells after 48 hrs; assay type: functional, cell-based; conditions: K562, 48 h
# In short: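 K562 cells (RPMI 1640, 10% FBS, 37 °C, 5% CO2) plated at 2 × 10⁵ cells/mL. Compounds dissolved in DMSO/methanol 1:1, vehicle 0.5%. Cells counted in a Neubauer chamber after 48 h and expressed as % of untreated control. Triplicate wells, three experiments. IC50 from nonlinear regression.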
# Tubulin = Tubulin (Sus scrofa, UniProt P02554+P02550); assay: Inhibition of pig brain tubulin polymerization after 30 mins by turbidimetric assay
# In short: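 Microtubule protein from porcine brain (80–90% tubulin, 10–20% MAPs), purified by two disassembly/reassembly cycles. Assay buffer: 20 mM PIPES pH 6.8, 80 mM NaCl, 0.5 mM MgCl2, 1 mM EGTA, 1 mM DTT. Protein at 1.2 mg/mL with 0.6 mM GTP final, 1% DMSO final, 37 °C.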
# SF-268 = assay: Antiproliferative activity against human SF268 cells by XTT assay; assay type: functional, cell-based
# In short: (§1)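 XTT metabolic read-out. Cells seeded at 1 × 10³–8 × 10⁴ cells/well for logarithmic growth and exposed to graded concentrations for 48 h. At least two replicates. IC50 from nonlinear regression of dose-response curves. LT12/MDR: rat LT12 with ectopic human MDR-1. L1210/VCR: MDR-1 expressing, MRP-1 negative.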
# NCI-H460 = assay: Antiproliferative activity against human NCI-H460 cells by XTT assay; assay type: functional, cell-based; in short: as §1
# RKO [1] = assay: Antiproliferative activity against human RKO cells containing ecdysone-inducible expression vector of p27kipl by XTT assay; assay type: functional, cell-based
# In short: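 RKO cells carried an ecdysone-inducible p27Kip1 vector and were tested with and without induction. On day 1 they were plated with or without 3 µM ponasterone A, which gives G1 arrest, at 2 × 10⁴ cells/well induced or 6 × 10³ not induced, then held 24 h at 37 °C. Compound was then added for 48 h at 37 °C, followed by a standard XTT assay. IC50 came from nonlinear regression, n ≥ 2.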
# RKO [2] = assay: Antiproliferative activity against human RKO cells by XTT assay; assay type: functional, cell-based
# In short: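 RKO colon cells with ecdysone-inducible p27Kip1. Day 1: plated with or without 3 µM ponasterone A for 24 h, giving G1 arrest when induced (2 × 10⁴ cells/well induced; 6 × 10³ not induced). Day 2: compound added (DMSO control) for 48 h at 37 °C, then standard XTT. At least duplicate. IC50 by nonlinear regression.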
# SK-OV-3 = assay: Antiproliferative activity against human SKOV3 cells by XTT assay; assay type: functional, cell-based
# In short: (§2)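 XTT metabolic-activity read-out of proliferation. Cells were seeded at 1 × 10³-8 × 10⁴ cells/well for logarithmic growth and exposed to a range of compound concentrations for 48 h. IC50 came from nonlinear regression of dose-response curves, with at least two replicates. The P388/Adr subline was doxorubicin-selected with elevated MDR-1.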
# [3] = Antiproliferative activity against human KB/HeLa cells by XTT assay; assay type: functional, cell-based; in short: as §1
# [4] = Cell cycle arrest in human KB/HeLa cells assessed as S phase accumulation at 100 nM after 24 hrs by FACS analysis; assay type: functional, cell-based
# In short: (§3)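 Subconfluent KB/HeLa cells exposed to a range of compound concentrations for 24 h at 37 °C, then detached and fixed in 70% ethanol. DNA stained with propidium iodide after RNase digestion and measured by flow cytometry. Cell-cycle phase fractions taken from cell cycle analysis software. At least two replicates.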
# [5] = Cell cycle arrest in human KB/HeLa cells assessed as G2/M phase accumulation at 316 nM after 24 hrs by FACS analysis; assay type: functional, cell-based; in short: as §3
# [6] = Cell cycle arrest in human KB/HeLa cells assessed as G2/M phase accumulation at 10 nM after 24 hrs by FACS analysis; assay type: functional, cell-based; in short: as §3
# [7] = Cell cycle arrest in human KB/HeLa cells assessed as S phase accumulation at 3.16 nM after 24 hrs by FACS analysis; assay type: functional, cell-based; in short: as §3
# [8] = Cell cycle arrest in human KB/HeLa cells assessed as G1 phase accumulation at 1 nM after 24 hrs by FACS analysis; assay type: functional, cell-based; in short: as §3
# [9] = Antiproliferative activity against rat LT12 cells after 48 hrs by XTT assay; assay type: functional, cell-based; conditions: LT12, 48 h; in short: as §2
# [10] = Cell cycle arrest in human KB/HeLa cells assessed as G2/M phase accumulation at 31.6 nM after 24 hrs by FACS analysis; assay type: functional, cell-based; in short: as §3
# [11] = Cell cycle arrest in human KB/HeLa cells assessed as G2/M phase accumulation at 100 nM after 24 hrs by FACS analysis; assay type: functional, cell-based; in short: as §3
# [12] = Cell cycle arrest in human KB/HeLa cells assessed as G1 phase accumulation at 10 nM after 24 hrs by FACS analysis; assay type: functional, cell-based; in short: as §3
# P388 [13] = assay: Antiproliferative activity against doxorubicin-resistant mouse P388 cells expressing MDR1 protein after 48 hrs by XTT assay; assay type: functional, cell-based; conditions: P388, 48 h; in short: as §2
# [14] = Cell cycle arrest in human KB/HeLa cells assessed as G2/M phase accumulation after 24 hrs by FACS analysis; assay type: functional, cell-based; in short: as §3
# [15] = Cell cycle arrest in human KB/HeLa cells assessed as G2/M phase accumulation at 1 nM after 24 hrs by FACS analysis; assay type: functional, cell-based; in short: as §3
# L1210 = assay: Antiproliferative activity against vincristine-resistance MRP1 negative mouse L1210 cells expressing human MDR1 after 48 hrs by XTT assay; assay type: functional, cell-based; conditions: L1210, 48 h; in short: as §1
# [16] = Cell cycle arrest in human KB/HeLa cells assessed as G1 phase accumulation at 100 nM after 24 hrs by FACS analysis; assay type: functional, cell-based; in short: as §3
# [17] = Cell cycle arrest in human KB/HeLa cells assessed as G1 phase accumulation at 3.16 nM after 24 hrs by FACS analysis; assay type: functional, cell-based; in short: as §3
# [18] = Antiproliferative activity against rat LT12 cells ectopic expression of human MDR1 after 48 hrs by XTT assay; assay type: functional, cell-based; conditions: LT12, 48 h; in short: as §1
# [19] = Cell cycle arrest in human KB/HeLa cells assessed as G1 phase accumulation at 31.6 nM after 24 hrs by FACS analysis; assay type: functional, cell-based; in short: as §3
# [20] = Cell cycle arrest in human KB/HeLa cells assessed as S phase accumulation at 316 nM after 24 hrs by FACS analysis; assay type: functional, cell-based; in short: as §3
# [21] = Cell cycle arrest in human KB/HeLa cells assessed as S phase accumulation at 10 nM after 24 hrs by FACS analysis; assay type: functional, cell-based; in short: as §3
# P388 [22] = assay: Antiproliferative activity against mouse P388 cells after 48 hrs by XTT assay; assay type: functional, cell-based; conditions: P388, 48 h; in short: as §2
# [23] = Cell cycle arrest in human KB/HeLa cells assessed as S phase accumulation at 31.6 nM after 24 hrs by FACS analysis; assay type: functional, cell-based; in short: as §3
# [24] = Cell cycle arrest in human KB/HeLa cells assessed as S phase accumulation at 1 nM after 24 hrs by FACS analysis; assay type: functional, cell-based; in short: as §3
# [25] = Cell cycle arrest in human KB/HeLa cells assessed as G2/M phase accumulation at 3.16 nM after 24 hrs by FACS analysis; assay type: functional, cell-based; in short: as §3
# [26] = Cell cycle arrest in human KB/HeLa cells assessed as G1 phase accumulation at 316 nM after 24 hrs by FACS analysis; assay type: functional, cell-based; in short: as §3
compound,measurement,setting,value
O=C1c2ccccc2C(C(O)C(=O)c2ccccc2)c2ccccc21 (stereo not given),IC50,K562,27 µM
same,IC50,Tubulin,> 10 µM
COc1ccc(C(=O)C=C2c3ccccc3C(=O)c3ccccc32)c(OC)c1,IC50,Tubulin,0.9 µM
COc1ccc(C(=O)C=C2c3ccccc3C(=O)c3ccccc32)c(OC)c1OC,IC50,K562,11 µM
same,IC50,Tubulin,> 10 µM
COc1cc(C(=O)C=C2c3ccccc3C(=O)c3ccccc32)cc(OC)c1OC,IC50,K562,0.7 µM
same,IC50,Tubulin,3.7 µM
COc1ccc(C(=O)C=C2c3ccccc3C(=O)c3ccccc32)c(O)c1OC,IC50,K562,> 30 µM
same,IC50,Tubulin,> 10 µM
COc1ccccc1OC(=O)C=C1c2ccccc2C(=O)c2ccccc21,IC50,K562,1.9 µM
same,IC50,Tubulin,10 µM
O=C(C=C1c2ccccc2C(=O)c2ccccc21)c1cccs1,IC50,K562,5.21 µM
same,IC50,Tubulin,10 µM
O=C(C=C1c2ccccc2C(=O)c2ccccc21)c1ccc(O)cc1,IC50,K562,3.43 µM
same,IC50,Tubulin,0.9 µM
COc1csc(C(=O)C=C2c3ccccc3C(=O)c3ccccc32)c1,IC50,K562,0.69 µM
same,IC50,Tubulin,2.3 µM
COc1cccc(C(=O)C=C2c3ccccc3C(=O)c3ccccc32)c1,IC50,K562,2.6 µM
same,IC50,Tubulin,3.3 µM
COc1ccc(C(=O)COc2c3ccccc3cc3ccccc23)cc1,IC50,K562,10 µM
COc1ccc(C(=O)C(O)C2c3ccccc3C(=O)c3ccccc32)cc1 (stereo not given),IC50,K562,18 µM
same,IC50,Tubulin,> 10 µM
COC(=O)C=C1c2ccccc2C(=O)c2ccccc21,IC50,K562,6 µM
Cc1ccc(C(=O)C=C2c3ccccc3C(=O)c3ccccc32)cc1,IC50,K562,0.64 µM
same,IC50,Tubulin,1.1 µM
COc1cccc(OC)c1OC(=O)C=C1c2ccccc2C(=O)c2ccccc21,IC50,K562,1.64 µM
same,IC50,Tubulin,10 µM
O=C(C=C1c2ccccc2C(=O)c2ccccc21)c1ccc(O)c(O)c1,IC50,SF-268,220 nM
same,IC50,NCI-H460,430 nM
same,IC50,RKO [1],> 9 µM
same,IC50,K562,0.16 µM
same,IC50,Tubulin,2.6 µM
same,IC50,RKO [2],240 nM
same,IC50,SK-OV-3,160 nM
same,IC50,[3],270 nM
COc1ccc(C(=O)C=C2c3ccccc3C(O)c3ccccc32)cc1 (stereo not given),IC50,K562,0.21 µM
same,IC50,Tubulin,1.2 µM
COc1cc(C(=O)C(O)C2c3ccccc3C(=O)c3ccccc32)cc(OC)c1OC (stereo not given),IC50,K562,21 µM
same,IC50,Tubulin,> 10 µM
O=C(C=C1c2ccccc2C(=O)c2ccccc21)c1ccccc1,IC50,K562,3.6 µM
same,IC50,Tubulin,5 µM
COC(=O)Nc1nc2cc(C(=O)c3cccs3)ccc2[nH]1 [NOCODAZOLE],Activity,[4],26.1%
same,Activity,[5],93.2%
same,Activity,[6],10%
same,Activity,[7],24.8%
same,Activity,[8],65.2%
same,IC50,[9],6 nM
same,Activity,[10],9.9%
same,Activity,[11],51.4%
same,IC50,RKO [1],> 10 µM
same,Activity,[12],64.2%
same,IC50,P388 [13],> 5000 nM
same,EC50,[14],91 nM
same,Activity,[15],11.1%
same,IC50,L1210,> 5000 nM
same,Activity,[16],22.3%
same,Activity,[17],64.6%
same,IC50,[18],400 nM
same,Activity,[19],64.4%
same,Activity,[20],6%
same,Activity,[21],25.7%
same,IC50,P388 [22],40 nM
same,Activity,[23],25.7%
same,Activity,[24],23.6%
same,Activity,[25],10.6%
same,IC50,[3],140 nM
same,Activity,[26],0.9%
CC(=O)O[C@H]1C(=O)[C@@]2(C)[C@H]([C@H](OC(=O)c3ccccc3)[C@]3(O)C[C@H](OC(=O)[C@H](O)[C@@H](NC(=O)c4ccccc4)c4ccccc4)C(C)=C1C3(C)C)[C@]1(OC(C)=O)CO[C@@H]1C[C@@H]2O [PACLITAXEL],IC50,SF-268,50 nM
same,Activity,[4],11%
same,IC50,NCI-H460,70 nM
same,Activity,[5],90.8%
same,Activity,[6],8.5%
same,Activity,[7],27%
same,Activity,[8],63.2%
same,IC50,[9],300 nM
same,Activity,[10],19%
same,Activity,[11],87.9%
same,IC50,RKO [1],> 10 µM
same,Activity,[12],64.8%
same,IC50,P388 [13],50 nM
same,EC50,[14],49 nM
same,Activity,[15],10.1%
same,IC50,L1210,70 nM
same,Activity,[16],1.2%
same,Activity,[17],63.6%
same,IC50,[18],50 nM
same,Activity,[19],31.1%
same,Activity,[20],8.9%
same,Activity,[21],26.6%
same,IC50,P388 [22],70 nM
same,Activity,[23],49.9%
same,IC50,RKO [2],20 nM
same,IC50,SK-OV-3,50 nM
same,Activity,[24],26.7%
same,Activity,[25],9.4%
same,IC50,[3],30 nM
same,Activity,[26],0.3%
CC[C@]1(O)C[C@@H]2CN(CCc3c([nH]c4ccccc34)[C@@](C(=O)OC)(c3cc4c(cc3OC)N(C)[C@H]3[C@@](O)(C(N)=O)[C@H](O)[C@]5(CC)C=CCN6CC[C@]43[C@@H]65)C2)C1 [VINDESINE],IC50,[9],200 nM
same,IC50,L1210,> 5000 nM
same,IC50,[18],260 nM
